{"data": "Assay results pooled from the literature", "note": "Lines come from different studies, so protocols differ."}
{"Structure (SMILES)": "COc1ccc([C@@H](O)c2cc(-c3ncnc4cc(N5CCOCC5)ccc34)c(F)cc2Cl)nn1", "test system": "human, plasma", "conditions": "oral, 400 mg, single dose, patients", "endpoint": "half-life", "value": "3.51 h"}
{"Structure (SMILES)": "Cn1cc(Nc2nc(N)nc(-c3cccc(-n4ccc5cc(C6CC6)cc(F)c5c4=O)c3CO)n2)cn1", "test system": "human, plasma", "conditions": "oral, 300 mg, single dose, fasted, healthy volunteers", "endpoint": "half-life", "value": "9.7 h"}
{"Structure (SMILES)": "CC(C)n1c(Nc2cccnc2)nc2cnc(Nc3ccc(N4CCN(C)CC4)cc3)nc21", "test system": "male human, plasma", "conditions": "oral, 100 mg, single dose", "endpoint": "half-life", "value": "35.4 h"}
{"Structure (SMILES)": "NS(=O)(=O)OC[C@@H]1C[C@@H](n2ccc3c(N[C@H]4CCc5ccccc54)ncnc32)C[C@@H]1O", "test system": "human, plasma", "conditions": "intravenous, 35 mg/m², patients", "endpoint": "half-life", "value": "5.1 h"}
{"Structure (SMILES)": "N#C[C@@]12C[C@@H]1[C@@H](n1cnc3c(N[C@@H](C4CCC4)C4CC4)nc(I)nc31)[C@H](O)[C@@H]2O", "test": "chemical stability", "test system": "simulated intestinal fluid", "conditions": "2 h", "endpoint": "compound remaining", "value": "97.8%"}
{"Structure (SMILES)": "Cc1c(C(=O)O)ccc2c3n(nc12)[C@@H]1[C@H](C3)N(CC2CC2)[C@@]2(C(=O)Nc3cc(Cl)ccc32)[C@H]1c1cccc(Cl)c1F", "test system": "female mouse, plasma", "conditions": "intravenous", "endpoint": "Vd", "value": "0.44 L/kg"}
{"Structure (SMILES)": "O=[N+]([O-])c1ccc(-c2ccc(O)cc2)c2cccnc12", "test system": "male CD-1 mouse, plasma", "conditions": "oral, 5 mg/kg", "endpoint": "Vd/F", "value": "157 L/kg"}
{"Structure (SMILES)": "NC(=S)NN=Cc1ncccc1N", "test system": "human, plasma", "conditions": "oral, 100 mg", "endpoint": "half-life", "value": "1.5 h"}
{"Structure (SMILES)": "Cc1ccc(C(=O)Nc2ccc(CN3CCN(C)CC3)c(C(F)(F)F)c2)cc1C#Cc1cnc2[nH]ncc2c1", "test system": "human, plasma", "conditions": "oral, 20 mg, healthy volunteers", "endpoint": "half-life", "value": "33.2 h"}
{"Structure (SMILES)": "CNC(=O)n1ccc2cc(Oc3ccnc(NC(=O)c4ccc(C5CCN(CCO)CC5)cc4)c3)c(OCCOC)cc21", "test system": "human, plasma", "conditions": "oral, 35 mg, single dose, healthy volunteers", "endpoint": "half-life", "value": "21 h"}
